Reference: ChEMBL document CHEMBL1131151, “Novel cyclic compounds as potent phosphodiesterase 4 inhibitors” (J Med Chem, 1998)
pIC50: −log10 of the molar value.

How the values were obtained:
[1] = target: T1, Phosphodiesterase 4 (Homo sapiens, UniProt P27815+Q08499+Q07343+Q08493); experiment: Binding affinity at Phosphodiesterase 4 by measuring displacement of (+/-)-[3H]- Rolipram to guinea pig brain membranes.; format: tissue-based, Cavia porcellus; conditions: target entry is the homologue from another species
Outline: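 Guinea pig brain membranes (amount equal to 500 μg brain tissue per sample) incubated with 2 nM (±)-[3H]rolipram (24.7 Ci/mmol).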

[2] = target: T1, Phosphodiesterase 4; experiment: Concentration to inhibit 50% of Phosphodiesterase 4 (PDE-4) from guinea pig macrophages; format: protein assay, Cavia porcellus; conditions: target entry is the homologue from another species
Outline: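 Enzyme source: homogenate of guinea pig peritoneal macrophages, Percoll-purified and adherence-selected, from Dunkin Hartley animals pretreated with horse serum. Two-step radioisotopic hydrolysis assay with 1 μM cAMP substrate in 20 mM Tris-HCl pH 8.0, 10 mM MgCl2, 4 mM 2-mercaptoethanol, 0.2 mM EGTA, 0.05 mg/mL BSA.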

[3] = Inhibition of tumor necrosis factor alpha (TNF-alpha) release in murine endotoxemia model after peroral administration at 30 mg/kg.; format: organism-based; set-up: dose 30 mg/kg
[4] = system: Canis familiaris; experiment: Emetic effect in dogs at 1 mg/kg intravenous dose, 0 of 4 animals affected; format: functional, Canis lupus familiaris
Outline: (§1)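 Male and female beagles, 1–2 years old, 8–10 kg, food withheld the morning of testing. Compound in 100% DMSO given as a slow iv bolus into the cephalic vein over 30 s at 0.03 mL/kg. Dogs observed for up to 2 h or until emesis occurred. Usually 4 dogs (2 male, 2 female) per test.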

[5] = Inhibition of tumor necrosis factor alpha (TNF-alpha) release in murine endotoxemia model
Outline: (§2)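 Male Balb/c mice, 20–25 g, dosed orally in 0.25% methylcellulose/0.2% Tween-20 in water 4 h before ip challenge with E. coli 055:B5 LPS at 30 μg/mouse. Serum TNF-α measured by ELISA. ED50 taken from dose–response curves, n = 6 mice/group.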

[6] = (§3) Inhibition of tumor necrosis factor alpha (TNF-alpha) release in murine endotoxemia model after peroral administration; outline: as §2
[7] = system: Canis familiaris; experiment: Emetic effect in dogs at 0.2 mg/kg intravenous dose, 2 of 2 animals affected; format: functional, Canis lupus familiaris; outline: as §1
[8] = system: Canis familiaris; experiment: Emetic effect in dogs at 0.03 mg/kg intravenous dose, 2 of 2 animals affected; format: functional, Canis lupus familiaris; outline: as §1
[9] = system: Canis familiaris; experiment: Emetic effect in dogs at 0.01 mg/kg intravenous dose, 1 of 2 animals affected; format: functional, Canis lupus familiaris; outline: as §1
[10] = system: PBMC; experiment: Inhibition of TNF-alpha release from LPS-stimulated human mononuclear cells; format: functional, cell-based
[11] = system: Canis familiaris; experiment: Emetic effect in dogs at 3 mg/kg intravenous dose, 0 of 4 animals affected; format: functional, Canis lupus familiaris
[12] = as §3; remark: listed apart in the source
Outline: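 Male Balb/c mice, 20–25 g, were dosed orally in 0.25% methylcellulose/0.2% Tween-20 in water 4 h before an ip challenge with E. coli 055:B5 LPS at 30 μg/mouse. ED50 was taken from dose–response curves, n = 6 animals/group.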

[13] = system: Canis familiaris; experiment: Emetic effect in dogs at 0.7 mg/kg intravenous dose, 0 of 4 animals affected; format: functional, Canis lupus familiaris; outline: as §1

| Structure (SMILES) | Ki [1] [µM] | IC50 [2] [µM] | also measured |
| --- | --- | --- | --- |
| COc1ccc(C2(Cc3ccncc3)Cc3cc(OCc4ccccc4)ccc3C2=O)cc1OC1CCCC1 (stereo unspecified) | 0.06 | 0.02 |  |
| COc1ccc(C2(Cc3c(Cl)cncc3Cl)C(=O)c3ccccc3C2=O)cc1OC1CCCC1 | 1.7 | 3 |  |
| COc1ccc(C2(Cc3ccncc3)C(=O)c3ccc(OCc4ccccc4)cc3C2=O)cc1OC1CCCC1 (single isomer, unassigned; (+)) [listing 1 of 2 here] |  |  | inhibition [3]: 40% |
| COc1ccc([C@H](Cc2ccncc2)c2ccccc2)cc1OC1CCCC1 [CDP840] |  |  | Ratio [4]: 0; ED50 [5]: 25 mg/kg |
| COc1ccc(C2CNC(=O)C2)cc1OC1CCCC1 (stereo unspecified) [ROLIPRAM] |  |  | ED50 [6]: 8 mg/kg; Ratio [7]: 2; Ratio [8]: 2; Ratio [9]: 1; pIC50 [10]: 6.30 |
| COc1ccc(C2(Cc3ccncc3)C(=O)c3ccc(OC(=O)N4CCC(N5CCCCC5)CC4)cc3C2=O)cc1OC1CCCC1 (stereo unspecified) | 0.02 | 0.03 | Ratio [11]: 0; ED50 [12]: 15 mg/kg |
| COc1ccc(C2(Cc3ccncc3)Cc3ccccc3C2)cc1OC1CCCC1 | 1.6 | 0.75 |  |
| COc1ccc(C2(Cc3ccccc3)C(=O)c3ccccc3C2=O)cc1OC1CCCC1 | 2.3 | 0.5 |  |
| COc1ccc(C2(Cc3ccncc3)C(=O)c3ccc(OCC(=O)O)cc3C2=O)cc1OC1CCCC1 (stereo unspecified) | 0.02 | 0.05 |  |
| COc1ccc(C2(Cc3cc[n+]([O-])cc3)C(=O)c3ccccc3C2=O)cc1OC1CCCC1 | 0.02 | 0.05 |  |
| COc1ccc(C2(Cc3ccncc3)C(=O)c3ccc(OCc4ccncc4)cc3C2=O)cc1OC1CCCC1 (stereo unspecified) | 0.03 | 0.014 |  |
| COc1ccc(C2(Cc3ccc(O)cc3)C(=O)c3ccccc3C2=O)cc1OC1CCCC1 | 0.26 | 0.07 |  |
| COc1ccc(C2(Cc3ccncc3)C(O)c3ccccc3C2O)cc1OC1CCCC1 (stereo unspecified) | > 10 | > 10 |  |
| COc1ccc(C2C(=O)c3ccccc3C2=O)cc1OC1CCCC1 | > 10 | > 10 |  |
| COc1ccc(C2(Cc3ccncc3)C(=O)c3ccc(OC4CCN(C)CC4)cc3C2=O)cc1OC1CCCC1 (stereo unspecified) | 0.06 | 0.03 |  |
| COc1ccc(C2(Cc3ccncc3)C(=O)c3ccc(OCc4ccccc4)cc3C2=O)cc1OC1CCCC1 (stereo in doubt; (+)-18) | 0.02 | 0.03 |  |
| CCOc1ccc2c(c1)C(=O)C(Cc1ccncc1)(c1ccc(OC)c(OC3CCCC3)c1)C2=O (stereo unspecified) | 0.02 | 0.012 |  |
| COc1ccc(C2(Cc3ccncc3)C(=O)c3ccc(O)cc3C2=O)cc1OC1CCCC1 (stereo unspecified) | 0.045 | 0.1 |  |
| COc1ccc(C2(Cc3ccncc3)C(=O)c3ccc(OCc4ccccc4)cc3C2=O)cc1OC1CCCC1 (single isomer, unassigned; (+)) [listing 2 of 2 here] | 0.02 | 0.004 | Ratio [11]: 0; Ratio [13]: 0; pIC50 [10]: 6.70 |
| COc1ccc(C2(Cc3ccncc3)C(=O)c3ccccc3C2=O)cc1OC1CCCC1 | 0.01 | 0.03 | inhibition [3]: 0%; pIC50 [10]: 6.70 |
| COc1ccc(C2(Cc3ccncc3)C(=O)c3ccc(OCc4ccccc4)cc3C2=O)cc1OC1CCCC1 (stereo in doubt; (+)-17) | 0.02 | 0.006 |  |
